In ChEMBL document CHEMBL4622950, “The synthesis and antituberculosis activity of 5-alkynyl uracil derivatives” (Bioorg Med Chem Lett, 2020):
≈ marks a conversion by molar mass, not a printed value.

What was measured:
[1] = system: Mycobacterium tuberculosis; assay: Antitubercular activity against Mycobacterium tuberculosis H37Ra assessed as bacterial growth inhibition at 10 ug/ml by MABA relative to control; type: functional; conditions: read-out: GI
[2] = system: Mycobacterium tuberculosis; assay: Antitubercular activity against Mycobacterium tuberculosis H37Ra assessed as bacterial growth inhibition by MABA; type: functional
Summary of the method: (§1)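 Whole-cell growth inhibition of Mycobacterium bovis and M. tuberculosis H37Ra, read quantitatively by Microplate Alamar Blue Assay (alamar blue reagent). Compounds were tested across 1 to 100 µg/ml. Activity was expressed as MIC50 (µg/ml) from this concentration series.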

[3] = system: Mycobacterium tuberculosis; assay: Antitubercular activity against Mycobacterium tuberculosis H37Ra assessed as bacterial growth inhibition at 5 ug/ml by MABA relative to control; type: functional; conditions: read-out: GI
[4] = Cytotoxicity against African green monkey Vero cells assessed as reduction in cell viability by MTT assay; type: cell-based; conditions: chlorocebus sabaeus
Summary of the method: (§2)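 Viability read by the standard formazan (MTT) method. CC50 is the concentration giving a 50% decrease in cell viability, reported in µM as CC50±SD.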

[5] = system: Mycobacterium tuberculosis; assay: Antitubercular activity against Mycobacterium tuberculosis H37Ra assessed as bacterial growth inhibition at 50 ug/ml by MABA relative to control; type: functional; conditions: read-out: GI
[6] = Cytotoxicity against human MRC5 cells assessed as reduction in cell viability by MTT assay; type: cell-based; summary of the method: as §2
[7] = Cytotoxicity against human A549 cells assessed as reduction in cell viability by MTT assay; type: cell-based; summary of the method: as §2
[8] = system: Mycobacterium tuberculosis; assay: Antitubercular activity against Mycobacterium tuberculosis H37Ra assessed as bacterial growth inhibition at 100 ug/ml by MABA relative to control; type: functional; conditions: read-out: GI
[9] = system: Mycobacterium tuberculosis; assay: Antitubercular activity against Mycobacterium tuberculosis H37Ra assessed as bacterial growth inhibition at 50 to 100 ug/ml by MABA relative to control; type: functional
[10] = system: Mycobacterium tuberculosis; assay: Antitubercular activity against Mycobacterium tuberculosis H37Ra assessed as bacterial growth inhibition at 1 ug/ml by MABA relative to control; type: functional; conditions: read-out: GI
[11] = system: Mycobacterium tuberculosis; assay: Antitubercular activity against Mycobacterium tuberculosis H37Ra assessed as bacterial growth inhibition at 1 to 5 ug/ml by MABA relative to control; type: functional
[12] = system: Mycobacterium tuberculosis; assay: Antitubercular activity against Mycobacterium tuberculosis H37Ra assessed as bacterial growth inhibition by MABA relative to control; type: functional; summary of the method: as §1
[13] = system: Mycobacterium tuberculosis; assay: Antitubercular activity against Mycobacterium tuberculosis H37Ra assessed as bacterial growth inhibition at 25 ug/ml by MABA relative to control; type: functional; conditions: read-out: GI

Structure (SMILES)	inhibition of growth at 10 µg/mL [1]	MIC50 [2]	inhibition of growth at 5 µg/mL [3]	CC50 [4]	inhibition of growth at 50 µg/mL [5]	CC50 [6]	CC50 [7]	inhibition of growth at 100 µg/mL [8]	growth inhibition (GI) [9]	inhibition of growth at 1 µg/mL [10]	growth inhibition (GI) [11]	growth inhibition (GI) [12]	inhibition of growth at 25 µg/mL [13]
N[C@@H]1CONC1=O [CYCLOSERINE]	67%	5.2 µg/mL (≈ 50.9 µM)	50%										
CCCCC#Cc1cn([C@@H]2O[C@H](CO)[C@@H](O)[C@H]2O)c(=O)[nH]c1=O	10%	50 µg/mL (≈ 154 µM)		103 µM	50%	11.6 µM	83.2 µM	90%					
O=c1[nH]cc(C#Cc2ccccc2)c(=O)[nH]1		18.2 µg/mL (≈ 85.8 µM)		254 µM		75.1 µM	248 µM		90%				
NNC(=O)c1ccncc1 [ISONIAZID]		0.8 µg/mL (≈ 5.83 µM)								100%			
O=c1[nH]cc(C#CC2CCCCC2)c(=O)[nH]1		2.8 µg/mL (≈ 12.8 µM)		247 µM		62.8 µM	245 µM	90%			50%		
CO[C@H]1/C=C/O[C@@]2(C)Oc3c(C)c(O)c4c(O)c(c(/C=N/N5CCN(C)CC5)c(O)c4c3C2=O)NC(=O)/C(C)=C\C=C\[C@H](C)[C@H](O)[C@@H](C)[C@@H](O)[C@@H](C)[C@H](OC(C)=O)[C@@H]1C [RIFAMPIN]		0.7 µg/mL (≈ 0.851 µM)								100%			
O=c1[nH]c(=O)n([C@@H]2O[C@H](CO)[C@@H](O)[C@H]2O)cc1C#CC(O)c1ccccc1 (stereo not given in full)		1.1 µg/mL (≈ 2.94 µM)		65.4 µM		0.9 µM	34.2 µM				100%		
CCCCCCC#Cc1c[nH]c(=O)[nH]c1=O				250 µM		94.9 µM	249 µM					0%	
CCCCC#Cc1c[nH]c(=O)[nH]c1=O				253 µM		113 µM	250 µM					0%	
CC#Cc1c[nH]c(=O)[nH]c1=O				262 µM		117 µM	256 µM					0%	
CCCCCCC#Cc1cn([C@@H]2O[C@H](CO)[C@@H](O)[C@H]2O)c(=O)[nH]c1=O	0%	< 50 µg/mL		111 µM		15.7 µM	87.2 µM	90%					
O=c1[nH]c(=O)n([C@@H]2O[C@H](CO)[C@@H](O)[C@H]2O)cc1C#Cc1ccccc1	70%	3.2 µg/mL (≈ 9.29 µM)		78.4 µM		1.2 µM	42.5 µM		90%		50%		
C[Si](C)(C)C#Cc1c[nH]c(=O)[nH]c1=O		100 µg/mL (≈ 480 µM)		270 µM		124 µM	268 µM	50%					
O=c1[nH]c(=O)n([C@@H]2O[C@H](CO)[C@@H](O)[C@H]2O)cc1C#CC1CCCCC1		18.9 µg/mL (≈ 53.9 µM)		148 µM	70%	36.8 µM	127 µM				10%		55%
O=c1[nH]c(=O)n([C@@H]2O[C@H](CO)[C@@H](O)[C@H]2O)cc1C#CC1CC1	70%			133 µM		24.2 µM	115 µM	90%			50%		
CCC#Cc1c[nH]c(=O)[nH]c1=O				263 µM		120 µM	253 µM					0%	
O=c1[nH]cc(C#CC2CC2)c(=O)[nH]1		5.2 µg/mL (≈ 29.5 µM)		252 µM	70%	101 µM	251 µM	90%					
O=c1[nH]cc(C#CC(O)c2ccccc2)c(=O)[nH]1 (stereo not given)	75%	2.9 µg/mL (≈ 12 µM)		242 µM		38.4 µM	237 µM		90%		50%		
